Reference: ChEMBL document CHEMBL4219103, “Design and synthesis of 1,4-substituted 1H-1,2,3-triazolo-quinazolin-4(3H)-ones by Huisgen 1,3-dipolar cycloaddition with PI3Kγ isoform selective activity” (Bioorg Med Chem Lett, 2018)
pIC50: −log10 of the molar value. The source made the active and inactive calls. The calls are words filed in the database; no cut-off is given here.

Tests used:
HL-60 [1] = assay: Antiproliferative activity against human HL60 cells after 24 to 48 hrs by MTT assay; format: functional, cell-based
COLO 205 = assay: Antiproliferative activity against human COLO205 cells after 24 to 48 hrs by MTT assay; format: functional, cell-based
[2] = Antiproliferative activity against human FR2 cells after 24 to 48 hrs by MTT assay; format: cell-based
HCT-116 = assay: Antiproliferative activity against human HCT116 cells after 24 to 48 hrs by MTT assay; format: functional, cell-based
MCF7 = assay: Antiproliferative activity against human MCF7 cells after 24 to 48 hrs by MTT assay; format: functional, cell-based
A549 = assay: Antiproliferative activity against human A549 cells after 24 to 48 hrs by MTT assay; format: functional, cell-based
HL-60 [3] = assay: Downregulation of p110alpha protein expression levels in human HL60 cells at 1 uM after 2 hrs by Western blot analysis; format: functional, cell-based
Method in brief: (§1)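 HL-60 cells were exposed to test agent at 1 µM for short time intervals, including 2 h. Expression of the p110α, p110β, p110δ and p110γ isoforms was then assessed by western blotting. p110γ blots were also quantified by densitometry at each time point.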

[4] = molecular target: Phosphatidylinositol 4,5-bisphosphate 3-kinase catalytic subunit alpha isoform (Homo sapiens, UniProt P42336); assay: Inhibition of PI3K-alpha (unknown origin) by cell free biochemical assay
Phosphatidylinositol 4,5-bisphosphate 3-kinase catalytic subunit alpha isoform, sequence (P42336 whole entry, canonical isoform): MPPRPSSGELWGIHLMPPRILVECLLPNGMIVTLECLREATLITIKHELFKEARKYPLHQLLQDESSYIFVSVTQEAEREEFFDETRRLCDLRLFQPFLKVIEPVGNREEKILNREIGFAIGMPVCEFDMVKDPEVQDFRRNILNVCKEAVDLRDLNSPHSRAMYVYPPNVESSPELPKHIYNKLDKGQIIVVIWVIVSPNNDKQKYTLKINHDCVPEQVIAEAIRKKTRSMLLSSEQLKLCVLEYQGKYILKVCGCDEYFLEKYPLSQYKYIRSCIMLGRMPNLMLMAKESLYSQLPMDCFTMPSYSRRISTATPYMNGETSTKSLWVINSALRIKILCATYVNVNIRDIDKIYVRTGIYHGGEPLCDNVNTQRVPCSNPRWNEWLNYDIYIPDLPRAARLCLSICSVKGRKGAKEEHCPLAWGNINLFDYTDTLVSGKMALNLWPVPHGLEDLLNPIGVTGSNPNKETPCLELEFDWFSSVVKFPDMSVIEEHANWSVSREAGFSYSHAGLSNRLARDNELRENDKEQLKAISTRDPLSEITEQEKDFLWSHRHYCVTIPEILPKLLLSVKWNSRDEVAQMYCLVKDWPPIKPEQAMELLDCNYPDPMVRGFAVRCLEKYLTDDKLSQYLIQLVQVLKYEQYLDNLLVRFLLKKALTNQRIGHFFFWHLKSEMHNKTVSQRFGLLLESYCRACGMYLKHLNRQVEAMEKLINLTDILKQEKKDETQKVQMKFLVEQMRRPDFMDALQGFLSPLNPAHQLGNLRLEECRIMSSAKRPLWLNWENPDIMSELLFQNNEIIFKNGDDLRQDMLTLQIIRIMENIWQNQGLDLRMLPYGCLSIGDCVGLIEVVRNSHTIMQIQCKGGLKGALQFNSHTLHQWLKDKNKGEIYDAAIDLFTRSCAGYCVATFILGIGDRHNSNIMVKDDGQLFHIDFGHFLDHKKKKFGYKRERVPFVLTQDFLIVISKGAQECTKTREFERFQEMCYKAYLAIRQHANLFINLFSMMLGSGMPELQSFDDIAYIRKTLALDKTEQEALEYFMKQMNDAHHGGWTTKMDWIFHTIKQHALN

HL-60 [5] = assay: Downregulation of p110delta protein expression levels in human HL60 cells at 1 uM after 2 hrs by Western blot analysis; format: functional, cell-based; method in brief: as §1
[6] = molecular target: Phosphatidylinositol 4,5-bisphosphate 3-kinase catalytic subunit gamma isoform (Homo sapiens, UniProt P48736); assay: Inhibition of PI3K-gamma (unknown origin) by cell free biochemical assay
Phosphatidylinositol 4,5-bisphosphate 3-kinase catalytic subunit gamma isoform, sequence (P48736 whole entry, canonical isoform): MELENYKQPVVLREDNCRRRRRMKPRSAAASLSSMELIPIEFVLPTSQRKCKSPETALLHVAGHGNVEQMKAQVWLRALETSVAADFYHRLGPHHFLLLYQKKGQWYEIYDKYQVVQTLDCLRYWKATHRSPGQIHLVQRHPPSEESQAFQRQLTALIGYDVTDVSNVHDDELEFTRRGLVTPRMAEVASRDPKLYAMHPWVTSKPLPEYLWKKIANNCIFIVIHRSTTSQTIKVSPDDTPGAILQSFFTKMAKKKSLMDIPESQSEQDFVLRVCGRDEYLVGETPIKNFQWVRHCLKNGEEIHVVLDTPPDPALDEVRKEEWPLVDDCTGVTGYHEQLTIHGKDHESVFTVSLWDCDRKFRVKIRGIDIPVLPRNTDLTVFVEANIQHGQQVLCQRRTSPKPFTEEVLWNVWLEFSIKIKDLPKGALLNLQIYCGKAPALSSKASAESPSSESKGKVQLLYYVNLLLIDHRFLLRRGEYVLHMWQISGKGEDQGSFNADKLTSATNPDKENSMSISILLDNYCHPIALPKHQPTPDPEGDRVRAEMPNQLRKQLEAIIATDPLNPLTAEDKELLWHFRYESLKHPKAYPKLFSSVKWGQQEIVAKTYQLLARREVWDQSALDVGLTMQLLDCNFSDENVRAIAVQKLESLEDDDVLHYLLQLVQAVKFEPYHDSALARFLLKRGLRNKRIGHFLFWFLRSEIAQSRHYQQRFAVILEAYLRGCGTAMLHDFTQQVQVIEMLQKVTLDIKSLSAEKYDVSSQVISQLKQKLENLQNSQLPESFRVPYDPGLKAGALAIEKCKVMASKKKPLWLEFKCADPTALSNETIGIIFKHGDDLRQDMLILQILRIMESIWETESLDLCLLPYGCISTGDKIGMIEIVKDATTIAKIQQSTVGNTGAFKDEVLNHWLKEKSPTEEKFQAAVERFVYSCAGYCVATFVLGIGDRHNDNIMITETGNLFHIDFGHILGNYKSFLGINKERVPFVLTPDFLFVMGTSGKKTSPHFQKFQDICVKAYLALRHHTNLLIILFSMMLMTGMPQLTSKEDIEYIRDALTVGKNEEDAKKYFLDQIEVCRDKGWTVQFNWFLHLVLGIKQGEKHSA

Homo sapiens = organism: Homo sapiens; assay: Selectivity index, ratio of IC50 for PI3K-delta (unknown origin) to IC50 for PI3K-gamma (unknown origin)
HL-60 [7] = assay: Downregulation of p110gamma protein expression levels in human HL60 cells at 1 uM after 2 hrs by Western blot analysis relative to control; format: functional; method in brief: as §1
[8] = molecular target: Phosphatidylinositol 4,5-bisphosphate 3-kinase catalytic subunit beta isoform (Homo sapiens, UniProt P42338); assay: Inhibition of PI3K-beta (unknown origin) by cell free biochemical assay
Phosphatidylinositol 4,5-bisphosphate 3-kinase catalytic subunit beta isoform, sequence (P42338 whole entry, canonical isoform): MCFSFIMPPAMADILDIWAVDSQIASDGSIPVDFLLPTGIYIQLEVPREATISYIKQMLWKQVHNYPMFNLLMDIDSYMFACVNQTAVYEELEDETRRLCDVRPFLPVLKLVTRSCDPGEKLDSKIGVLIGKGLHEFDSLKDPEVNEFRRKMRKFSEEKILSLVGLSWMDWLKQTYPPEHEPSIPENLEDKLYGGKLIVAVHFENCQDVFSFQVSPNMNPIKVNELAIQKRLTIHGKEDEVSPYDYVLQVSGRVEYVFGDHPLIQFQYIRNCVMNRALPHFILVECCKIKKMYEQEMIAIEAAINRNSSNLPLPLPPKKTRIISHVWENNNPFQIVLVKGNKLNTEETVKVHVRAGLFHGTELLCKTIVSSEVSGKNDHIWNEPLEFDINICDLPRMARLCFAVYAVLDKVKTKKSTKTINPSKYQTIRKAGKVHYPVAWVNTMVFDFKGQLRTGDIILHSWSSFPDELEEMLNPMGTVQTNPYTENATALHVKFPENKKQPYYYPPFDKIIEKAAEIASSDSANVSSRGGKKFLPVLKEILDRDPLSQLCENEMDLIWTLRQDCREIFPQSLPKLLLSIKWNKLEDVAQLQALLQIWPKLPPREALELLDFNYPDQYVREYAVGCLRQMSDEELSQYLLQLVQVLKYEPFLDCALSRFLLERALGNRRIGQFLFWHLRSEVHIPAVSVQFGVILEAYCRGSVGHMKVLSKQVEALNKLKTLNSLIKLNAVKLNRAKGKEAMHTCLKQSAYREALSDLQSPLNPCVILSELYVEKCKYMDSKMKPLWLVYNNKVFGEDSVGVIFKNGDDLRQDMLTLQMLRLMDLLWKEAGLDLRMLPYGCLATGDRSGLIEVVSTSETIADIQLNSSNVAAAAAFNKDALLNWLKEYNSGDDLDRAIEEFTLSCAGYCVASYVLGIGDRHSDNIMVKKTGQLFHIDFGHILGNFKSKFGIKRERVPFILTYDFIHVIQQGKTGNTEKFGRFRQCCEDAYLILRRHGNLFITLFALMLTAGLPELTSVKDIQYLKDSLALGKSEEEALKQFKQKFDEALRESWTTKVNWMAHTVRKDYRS

HL-60 [9] = assay: Downregulation of p110beta protein expression levels in human HL60 cells at 1 uM after 2 hrs by Western blot analysis; format: functional, cell-based; method in brief: as §1
[10] = molecular target: T1, Phosphatidylinositol 4,5-bisphosphate 3-kinase catalytic subunit delta isoform (Homo sapiens, UniProt O00329); assay: Inhibition of PI3K-delta (unknown origin) by cell free biochemical assay
T1 sequence (O00329 whole entry): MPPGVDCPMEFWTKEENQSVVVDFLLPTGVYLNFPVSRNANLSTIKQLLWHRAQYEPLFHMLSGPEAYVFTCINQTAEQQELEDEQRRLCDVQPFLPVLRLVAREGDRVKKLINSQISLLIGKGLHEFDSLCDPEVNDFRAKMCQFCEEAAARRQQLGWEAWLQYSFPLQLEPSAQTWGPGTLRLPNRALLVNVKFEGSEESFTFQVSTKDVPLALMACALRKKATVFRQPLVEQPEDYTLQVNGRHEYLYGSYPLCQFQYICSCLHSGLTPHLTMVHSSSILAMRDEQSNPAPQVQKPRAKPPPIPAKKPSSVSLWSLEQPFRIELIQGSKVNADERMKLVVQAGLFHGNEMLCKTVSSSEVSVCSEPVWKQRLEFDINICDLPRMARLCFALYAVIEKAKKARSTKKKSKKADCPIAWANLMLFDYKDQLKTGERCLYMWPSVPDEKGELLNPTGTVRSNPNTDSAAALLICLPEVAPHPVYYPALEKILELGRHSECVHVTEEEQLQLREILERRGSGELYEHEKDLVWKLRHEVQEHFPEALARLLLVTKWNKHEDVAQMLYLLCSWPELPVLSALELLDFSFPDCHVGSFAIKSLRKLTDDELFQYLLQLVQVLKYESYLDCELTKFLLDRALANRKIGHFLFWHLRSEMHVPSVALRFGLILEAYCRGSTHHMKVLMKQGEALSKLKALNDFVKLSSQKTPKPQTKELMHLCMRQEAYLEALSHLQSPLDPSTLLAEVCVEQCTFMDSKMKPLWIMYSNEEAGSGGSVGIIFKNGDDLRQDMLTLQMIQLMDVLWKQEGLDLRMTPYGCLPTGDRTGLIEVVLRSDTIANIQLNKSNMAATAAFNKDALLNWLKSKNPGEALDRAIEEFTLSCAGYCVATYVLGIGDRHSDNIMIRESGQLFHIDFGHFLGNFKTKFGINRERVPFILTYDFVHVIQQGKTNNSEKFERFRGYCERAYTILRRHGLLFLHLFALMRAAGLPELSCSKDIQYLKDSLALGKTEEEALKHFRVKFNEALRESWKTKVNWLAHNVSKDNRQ

Row | pIC50 (HL-60 [1]) | pIC50 (COLO 205) | pIC50 (HCT-116) | pIC50 (MCF7) | pIC50 (A549) | pIC50 [4] | pIC50 [6] | Ratio IC50 (Homo sapiens) | pIC50 [8] | pIC50 [10] | SMILES | pIC50 [2] | Activity (HL-60 [3]) | Activity (HL-60 [5]) | Activity (HL-60 [7]) [%] | Activity (HL-60 [9])
1 | < 5.00 | < 5.00 | < 5.00 | < 5.00 | < 5.00 | – | – | – | – | – | Cc1ccccc1-n1c(Cn2cc(-c3cc(C(F)(F)F)cc(C(F)(F)F)c3)nn2)nc2ccccc2c1=O | < 5.00 | – | – | – | –
2 | < 5.00 | < 5.00 | < 5.00 | < 5.00 | < 5.00 | – | – | – | – | – | Cc1ccccc1-n1c(Cn2cc(-c3ccccc3F)nn2)nc2ccccc2c1=O | < 5.00 | – | – | – | –
3 | < 5.00 | < 5.00 | < 5.00 | < 5.00 | < 5.00 | – | – | – | – | – | Cc1ccccc1-n1c(Cn2cc(CNS(=O)(=O)c3ccc(F)cc3F)nn2)nc2cccc(C)c2c1=O | < 5.00 | – | – | – | –
4 | < 5.00 | < 5.00 | < 5.00 | < 5.00 | < 5.00 | – | – | – | – | – | Cc1ccccc1-n1c(Cn2cc(-c3ccccc3C(F)(F)F)nn2)nc2ccccc2c1=O | < 5.00 | – | – | – | –
5 | < 5.00 | < 5.00 | < 5.00 | < 5.00 | < 5.00 | – | – | – | – | – | Cc1cccc2nc(Cn3cc(-c4cccnc4)nn3)n(-c3ccccc3C(F)(F)F)c(=O)c12 | < 5.00 | – | – | – | –
6 | < 5.00 | < 5.00 | < 5.00 | < 5.00 | < 5.00 | – | – | – | – | – | Cc1ccccc1-n1c(Cn2cc(-c3ccccc3C(F)(F)F)nn2)nc2cccc(C)c2c1=O | < 5.00 | – | – | – | –
7 | < 5.00 | < 5.00 | < 5.00 | < 5.00 | < 5.00 | – | – | – | – | – | Cc1ccccc1-n1c(Cn2cc(-c3ccc(-c4ccccc4)cc3)nn2)nc2ccccc2c1=O | < 5.00 | – | – | – | –
8 | < 5.00 | < 5.00 | < 5.00 | < 5.00 | < 5.00 | – | – | – | – | – | Cc1ccccc1-n1c(Cn2cc(CNS(=O)(=O)c3ccccc3)nn2)nc2cccc(C)c2c1=O | < 5.00 | – | – | – | –
9 | < 5.00 | < 5.00 | < 5.00 | < 5.00 | < 5.00 | – | – | – | – | – | Cc1ccccc1-n1c(Cn2cc(-c3ccc(-c4ccccc4)cc3)nn2)nc2cccc(C)c2c1=O | < 5.00 | – | – | – | –
10 | < 5.00 | < 5.00 | < 5.00 | < 5.00 | < 5.00 | – | – | – | – | – | Cc1cccc2nc(Cn3cc(-c4ccccc4)nn3)n(-c3ccccc3C(F)(F)F)c(=O)c12 | < 5.00 | – | – | – | –
11 | 6.00 | < 5.00 | < 5.00 | < 5.00 | < 5.00 | 3.60 | 6.00 | 5 | 3.37 | 5.30 | Cc1ccccc1-n1c(Cn2cc(-c3ccccc3)nn2)nc2cccc(C)c2c1=O | < 5.00 | inactive | inactive | >50 | inactive
12 | < 5.00 | < 5.00 | < 5.00 | < 5.00 | < 5.00 | – | – | – | – | – | COc1ccc(S(=O)(=O)NCc2cn(Cc3nc4ccccc4c(=O)n3-c3ccccc3C)nn2)cc1 | < 5.00 | – | – | – | –
13 | < 5.00 | < 5.00 | < 5.00 | < 5.00 | < 5.00 | – | – | – | – | – | Cc1ccccc1-n1c(Cn2cc(COc3cccc(F)c3)nn2)nc2ccccc2c1=O | < 5.00 | – | – | – | –
14 | < 5.00 | < 5.00 | < 5.00 | < 5.00 | < 5.00 | – | – | – | – | – | Cc1ccccc1-n1c(Cn2cc(-c3ccc(Br)cc3)nn2)nc2ccccc2c1=O | < 5.00 | – | – | – | –
15 | 6.00 | < 5.00 | < 5.00 | < 5.00 | < 5.00 | 3.54 | 5.52 | 3 | 3.45 | 5.00 | COc1ccc(-c2cn(Cc3nc4cccc(C)c4c(=O)n3-c3ccccc3C)nn2)c(C)c1 | < 5.00 | inactive | inactive | >50 | inactive
16 | < 5.00 | < 5.00 | < 5.00 | < 5.00 | < 5.00 | – | – | – | – | – | Cc1ccccc1-n1c(Cn2cc(-c3cccnc3)nn2)nc2cccc(C)c2c1=O | < 5.00 | – | – | – | –
17 | < 5.00 | < 5.00 | < 5.00 | < 5.00 | < 5.00 | – | – | – | – | – | Cc1ccccc1-n1c(Cn2cc(-c3ccc(Br)cc3)nn2)nc2cccc(C)c2c1=O | < 5.00 | – | – | – | –
18 | < 5.00 | < 5.00 | < 5.00 | < 5.00 | < 5.00 | – | – | – | – | – | Cc1cc(OCc2cn(Cc3nc4cccc(C)c4c(=O)n3-c3ccccc3C)nn2)ccc1Cl | < 5.00 | – | – | – | –
19 | < 5.00 | < 5.00 | < 5.00 | < 5.00 | < 5.00 | – | – | – | – | – | Cc1cccc(OCc2cn(Cc3nc4ccccc4c(=O)n3-c3ccccc3C)nn2)c1 | < 5.00 | – | – | – | –
20 | < 5.00 | < 5.00 | < 5.00 | < 5.00 | < 5.00 | – | – | – | – | – | Cc1ccc(NCc2cn(Cc3nc4cccc(C)c4c(=O)n3-c3ccccc3C(F)(F)F)nn2)cc1C | < 5.00 | – | – | – | –
21 | < 5.00 | < 5.00 | < 5.00 | < 5.00 | < 5.00 | – | – | – | – | – | Cc1ccccc1-n1c(Cn2cc(-c3ccccc3F)nn2)nc2cccc(C)c2c1=O | < 5.00 | – | – | – | –
22 | < 5.00 | < 5.00 | < 5.00 | < 5.00 | < 5.00 | – | – | – | – | – | COc1ccc(-c2cn(Cc3nc4cccc(C)c4c(=O)n3-c3ccccc3C(F)(F)F)nn2)c(C)c1 | < 5.00 | – | – | – | –
23 | < 5.00 | < 5.00 | < 5.00 | < 5.00 | < 5.00 | – | – | – | – | – | Cc1ccc(-c2cn(Cc3nc4cccc(C)c4c(=O)n3-c3ccccc3C)nn2)cc1 | < 5.00 | – | – | – | –
24 | < 5.00 | < 5.00 | < 5.00 | < 5.00 | < 5.00 | – | – | – | – | – | COc1ccc(OCc2cn(Cc3nc4ccccc4c(=O)n3-c3ccccc3C)nn2)cc1 | < 5.00 | – | – | – | –
25 | < 5.00 | < 5.00 | < 5.00 | < 5.00 | < 5.00 | – | – | – | – | – | Cc1ccccc1-n1c(Cn2cc(-c3ccc(OC(F)(F)F)cc3)nn2)nc2cccc(C)c2c1=O | < 5.00 | – | – | – | –

Row | SMILES | pIC50 (HL-60 [1]) | pIC50 (COLO 205) | pIC50 (HCT-116) | pIC50 (MCF7) | pIC50 (A549) | pIC50 [4] | pIC50 [6] | Ratio IC50 (Homo sapiens) | pIC50 [8] | pIC50 [10] | pIC50 [2] | Activity (HL-60 [3]) | Activity (HL-60 [5]) | Activity (HL-60 [7]) [%] | Activity (HL-60 [9])
26 | Cc1ccccc1-n1c(Cn2cc(-c3ccccc3)nn2)nc2ccccc2c1=O | < 5.00 | < 5.00 | < 5.00 | < 5.00 | < 5.00 | – | – | – | – | – | < 5.00 | – | – | – | –
27 | Cc1ccccc1-n1c(Cn2cnc3c(N)ncnc32)nc2cccc(C)c2c1=O | 6.00 | < 5.00 | < 5.00 | < 5.00 | < 5.00 | – | – | – | – | – | < 5.00 | – | – | – | –
